An excerpt weighted towards active compounds, which were near 3.2% of everything screened.
Hck-Nef inh: inhibitors of Nef-activated human Hck kinase, primary screen, biochemical, Z-Lyte FRET, 384-well, Hck-YEEI; Tyrosine-protein kinase HCK (Homo sapiens), P08631; Recombinant Hck-YEEI plus Nef, Z-Lyte FRET kinase assay; inhibition, % at 20 µM; 220,000 tested, 0.68% active; AID 463187, 2010;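 active = Hck-Nef kinase inhibition above about 50%, limit read from the data; inactive = inhibition below that limit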;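 also: 0% = DMSO with Hck plus Nef and 100% = Hck alone without Nef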
Mcl1-Noxa inh: Mcl-1/Noxa binding inhibitors, primary screen, biochemical, TR-FRET, 1536-well. Induced myeloid leukemia cell differentiation protein Mcl-1 (Homo sapiens), Q07820. TR-FRET Mcl-1/Noxa peptide binding, 2 h. inhibition, % at 21.7 µM. 220,000 tested, 1.5% active. AID 1022, 2008;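 active = compounds that cut the protein-peptide binding signal by more than 50% relative to plate controls in a single-dose test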;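 also: His-tagged Mcl-1 with rhodamine Noxa BH3 peptide and terbium anti-His antibody; 0% = Mcl-1 plus Noxa peptide wells and 100% = peptide-only wells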
Target sequence (Q07820 whole entry, looked up): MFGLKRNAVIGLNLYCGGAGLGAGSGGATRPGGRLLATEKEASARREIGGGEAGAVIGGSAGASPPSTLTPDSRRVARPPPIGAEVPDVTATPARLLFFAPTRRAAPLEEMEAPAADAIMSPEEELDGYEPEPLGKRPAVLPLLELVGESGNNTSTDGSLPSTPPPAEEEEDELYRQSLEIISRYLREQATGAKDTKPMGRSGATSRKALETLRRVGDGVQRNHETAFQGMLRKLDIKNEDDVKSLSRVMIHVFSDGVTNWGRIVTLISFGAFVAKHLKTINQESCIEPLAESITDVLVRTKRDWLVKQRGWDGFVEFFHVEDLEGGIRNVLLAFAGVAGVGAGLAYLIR
Calb biofilm kill: clotrimazole potentiators killing C. albicans biofilm, primary screen, 4-compound mixtures. C. albicans biofilm persisters + clotrimazole, fluorescence viability; primary screen in compound mixtures of four per well. inhibition, % at 7.6 µM. 120,000 tested, 0.02% active;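 active = inhibition above 30.3% in the primary screen of four-compound pools, then above 30% when the compound was retested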;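 also: compounds exposed to preformed 24 h biofilms for 48 h; 0% = untreated biofilm control and 100% = clotrimazole plus chlorhexidine kill blank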
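Probe or stimulus – Clotrimazole 50 µg/mL co-treatment · System – C. albicans biofilms · Schedule – 24 h biofilm formation, then 48 h compound exposure, 37 °C · Evaluation – percent inhibition of biofilm viability · Technique – 2-h Alamar Blue fluorescence, 535/590 nm excitation/emission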
Bim-Mcl-1: inhibitors of Bim peptide binding to Mcl-1, primary screen, biochemical, bead-based flow cytometry, multiplex; Bim peptide-Mcl-1 binding; inhibition, % at 10 µM; Induced myeloid leukemia cell differentiation protein Mcl-1 (Homo sapiens), Q07820; 190,000 tested, 0.1% active; in the data active = inhibition above about 40%;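 also: 0% = no compound tracer wells and 100% = peptide blocker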
Mcl1 Bid PPI: Mcl-1/Bid binding inhibitors, primary screen, biochemical, TR-FRET, 1536-well. TR-FRET Mcl-1/Bid-Dy647 peptide binding. Induced myeloid leukemia cell differentiation protein Mcl-1 (Homo sapiens), Q07820. 220,000 tested, 0.97% active. inhibition, % at 21.7 µM;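 active = compounds that cut the binding signal by more than half at the single screening dose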;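 also: His-tagged Mcl-1 with europium anti-His antibody binding Bid BH3 peptide; 0% = Mcl-1 plus peptide wells and 100% = peptide-only wells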
14-3-3 Bad PPI: inhibitors of 14-3-3 zeta/Bad binding, primary screen, biochemical, TR-FRET, bovine 14-3-3 zeta. TR-FRET 14-3-3zeta/Dy647-pBad peptide displacement, 1 h. inhibition, % at 21.7 µM. 220,000 tested, 0.71% active;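 active = inhibition above about 70%, limit read from the data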;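 also: 0% = full 14-3-3 plus peptide FRET controls and 100% = background without 14-3-3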
Target sequence (P63103 whole entry, looked up): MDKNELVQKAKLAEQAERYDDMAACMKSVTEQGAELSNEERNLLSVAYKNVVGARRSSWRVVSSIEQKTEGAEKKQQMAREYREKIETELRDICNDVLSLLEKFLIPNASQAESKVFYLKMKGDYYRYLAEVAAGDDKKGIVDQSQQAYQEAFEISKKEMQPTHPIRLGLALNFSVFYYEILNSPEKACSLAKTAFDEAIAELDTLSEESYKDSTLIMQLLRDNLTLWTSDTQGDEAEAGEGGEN
Active calls of the source: *; . = no result given; [ ] = dose if it differs, or a comment.

SMILES	Hck-Nef inh	Mcl1-Noxa inh	Calb biofilm kill	Bim-Mcl-1	Mcl1 Bid PPI	14-3-3 Bad PPI
CCOC(=O)C1=C(Cc2ccc(C)cc2)C(=O)c2ccccc2C1=O	-3	67*	.	0	-16	-1
Cc1cccc(C)c1-n1cccc1/C=C1\SC(=S)N(c2cccc(C(=O)O)c2)C1=O	46	51*	15	16	52*	45
CN(CC(=O)Nc1cccc(C#N)c1)Cc1ccc(Cl)cc1	28	5	1	0	86*	-12
CN(Cc1ccccc1)C(=O)COC(=O)c1ccc(Cl)cc1N	-19	-1	7	0	-7	4
Cc1ccc(Nc2nc(-c3ccc(S(=O)(=O)N4CCCC4)cc3)cs2)cc1C	1	10	.	0	-29	86*
CCOC(=O)c1snc(-c2ccc(F)cc2)c1N	-2	-9	.	66*	-18	0
COc1cccc(NC(=O)Nc2ccc(C(C)(C)C)cc2)c1	18	3	18	-2	-30	-3
Cc1cccc(-n2c(=O)c(C#N)cc3c(=O)n4ccccc4nc32)c1	199*	3	.	0	-2	3
CC(=O)Nc1sc(N/N=C/c2ccccc2F)nc1-c1ccc(C)cc1	29	48	19	.	-68	3
Cc1cc(-c2n[nH]c(=S)n2/N=C/c2cc([N+](=O)[O-])ccc2Cl)n[nH]1	7	57*	7	0	-87	28
C=CCNc1nc(Nc2ccc(-c3nc4ccccc4o3)cc2)nc(N2CCOCC2)n1	-2	-4	.	0	16	2
Oc1ccc(/C=N/Nc2nccnc2Cl)cc1	-2	10	.	0	-8	1
O=C(CSc1ncnc2ccccc12)Nc1ccc2c(c1)OCCO2	-23	-8	20	0	-2	23
CCc1c(C)c2cc(Cl)c(O)c(CN(C)C)c2oc1=O	123*	-8	.	2	5	-2
COc1ccc(/C=N/Nc2nn3cnnc3c3ccccc23)cc1	17	57*	17	.	9	-6
O=C(NC1CCCC1)C1CCCN(S(=O)(=O)c2ccc(-n3cnnn3)cc2)C1 (stereo not drawn)	-4	4	.	-1	-12	-17
O=C(CSc1ccc2nnc(-c3ccncc3)n2n1)Nc1nccs1	12	-19	9	9	-28	-4
CC(=O)c1sc(NC(=O)COc2ccccc2)nc1C	-15	6	20	0	-22	-4
COc1ccc(-c2csc(Nc3ccc(S(=O)(=O)Nc4cc(C)on4)cc3)n2)cc1C	26	51*	16	0	-30	2
CCN(CC)CCCNC(=S)N(Cc1cccs1)Cc1cc2cc3c(cc2[nH]c1=O)OCCO3	26	59*	24	39	-30	8
Cc1ccc(C2C(C#N)=C(N)Oc3c2sc2ccccc32)o1 (stereo not drawn)	6	74*	.	7	-13	0
CC(/C=N/N1CCN(c2ccc(C)cc2)CC1)=C\c1ccccc1	5	15	16	-3	-12	-4
COc1ccc2ccccc2c1CN1CCN(Cc2ccccc2)CC1	2	17	.	-5	11	91*
O=C(Nc1ccc(Nc2ccncc2)cc1)c1ccc(Nc2ccnc3ccc([N+](=O)[O-])cc23)cc1[N+](=O)[O-]	-158	80*	13	.	90*	77*
Cc1cccc(-n2cnc(C(=O)NNC(=S)Nc3ccc(Cl)cc3)c2)n1	0	-5	15	2	-22	-9
SMILES	Hck-Nef inh	Mcl1-Noxa inh	Calb biofilm kill	Bim-Mcl-1	Mcl1 Bid PPI	14-3-3 Bad PPI
Cc1cc(NC(=O)CCN2C(=O)/C(=C\c3ccccc3)SC2=S)no1	13	71*	12	.	-5	-4
Cc1c(NS(=O)(=O)c2cc(NC(=O)CCN3CCCC(C)C3)ccc2Cl)c(=O)n(-c2ccccc2)n1C (stereo not drawn)	20	78*	12	0	-22	-7
COc1cccc(CNc2cc(CSc3ccc(Cl)cc3)nc(C)n2)c1	-1	21	.	-1	16	4
COc1cccc(/C=C/c2ccccn2)c1O	10	26	19	.	-99	-6
N#C/C(=C(/O)CSc1nnc(Cc2cccs2)n1C1CCCCC1)c1nc2ccccc2[nH]1	4	52*	.	7	-65	-18
Cc1ccc2[nH]c(=O)c(C(c3nnnn3C(C)(C)C)N3CCN(C(=O)c4ccco4)CC3)cc2c1 (stereo not drawn)	1	2	.	-2	-4	7
CCOC(=O)c1ccccc1Nc1cc(C)nc2nc(C)nn12	-7	58*	.	0	-16	4
N#C/C(=C\c1sc(N2CCOCC2)nc1-c1ccccc1)C(=O)Nc1cccc2ccccc12	18	21	17	0	57*	-5
O=C(Nc1ccc(-c2nc3cc(Cl)ccc3c(=O)o2)cc1)c1ccco1	31	-20	4	-5	72*	31
CCN1CCc2c(OCC(=O)N3N=C(c4cccs4)CC3c3ccc(F)cc3)cccc2C1=O (stereo not drawn)	1	-19	18	-5	5	-5
O=C(O)C1=C[C@H](c2cccs2)C[C@H](OCc2ccc(CO)cc2)O1	29	-1	21	.	-35	-1
CC(=O)Nc1nc(C(=O)O)cs1	23	18	5	0	7	6
CC(=O)Nc1ccc(C(=O)Nc2cccc(-c3cnc4ccccc4n3)c2)cc1	46	76*	26	-321	11	81*
O=C(Nc1ccc(N2CCCC2)cc1)c1cccc(F)c1	-1	67*	.	-1	-35	6
CCOc1ccccc1N1CCN(C/C=C/c2ccc(N(C)C)cc2)CC1	-26	-15	.	1	-20	78*[fluorescence artefact?]
O=C1c2ccccc2-c2onc3c(Oc4ccccc4)cc(O)c1c23	-1	59*	.	28	-23	10
CCOC(=O)N1CCN(c2ncnc3c2[nH]c2ccc(OC)cc23)CC1	-21	16	.	0	-36	.
CC(C)(C)N=C1NN=C(c2cc3ccccc3o2)CS1	-1	71*	15	-4	-11	-7
O=C(O)CC1(CC(=O)NCc2ccccn2)CCCCC1	9	-11	18	.	-25	-12
O=[N+]([O-])c1c(NCCO)cc(N2CCC3(CC2)OCCO3)c2nonc12	3	6	4	3	-8	1
CCOC(=O)N1CCN(Cc2cn3ccccc3n2)CC1	-13	8	.	-6	56*	62
Cc1ccc(S(=O)(=O)N2CCOCC2)cc1C(=O)c1nccn1C	-4	0	18	-1	-19	-7
Cc1cccn2c(=O)c(/C=N/O)c(NCc3ccccc3)nc12	21	-2	15	.	-13	6

From PubChem BioAssay
